The source of these data is ChEMBL document CHEMBL4613263, “Optimization of Tetrahydroindazoles as Inhibitors of Human Dihydroorotate Dehydrogenase and Evaluation of Their Activity and In Vitro Metabolic Stability” (J Med Chem, 2020).

Molecules are shown by their SMILES. The source made the active and inactive calls. The calls are words filed in the database; no cut-off is given here.

Data set [1] concerns the target T1, Dihydroorotate dehydrogenase (quinone), mitochondrial (Homo sapiens, UniProt Q02127). Description: Inhibition of recombinant human DHODH using dihydroorotic acid as substrate measured for 68 mins by DCIP based colorimetric assay.
For data set [2], the target named is T1, Dihydroorotate dehydrogenase (quinone), mitochondrial. The data set can be described thus: Inhibition of DHOH in human ARN8 cells assessed as increase in YOYO3 positive cells at 20 nM incubated for 48 hrs measured every 2 hrs by YOYO-3 staining based live cell imaging analysis. Put shortly:
(§1)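 ARN8 cells seeded at 4×10^3 per well and left 24 h, then given 20 nM compound in medium containing 2 µM caspase-3/7 substrate and 0.3 µM YOYO-3 (0.2% DMSO). Where indicated, 100 µM uridine or 20 µM Z-VAD-FMK was added. Cells imaged every 2 h for 48.5 h in an IncuCyte. Positive-cell counts per mm² normalized to confluence %; mean ± SD of three technical replicates.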

Data set [3] has the same target. The data set can be described thus: Inhibition of DHOH in human ARN8 cells assessed as cleaved PARP level at 20 nM incubated for 24 hrs treated with pan-caspase inhibitor, Z-VAD-FMK for 4.5 hrs prior to harvesting by Western blot analysis. Format: cell-based. Put shortly: (§2)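 ARN8 cells treated 24 h at 20 nM, with 20 µM Z-VAD-FMK or vehicle added 4.5 h before harvest. Etoposide arm was 20 µM for 1 h alongside Z-VAD-FMK. Lysates normalized for protein and analysed by western blot for p53, p-Ser15 p53, γ-H2AX, H2AX and cleaved PARP (85 kDa) against stain-free total-protein loading.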
A general note: A western blot detects proteins with antibodies after separation by electrophoresis.

Data set [4] has the same target. The data set can be described thus: Inhibition of DHOH in human ARN8 cells assessed as increase in caspase 3/7 activity at 20 nM incubated for 48 hrs by live cell imaging analysis. Format: cell-based. Put shortly: as §1
Data set [5] in a line: Metabolic stability in human liver microsomes assessed as half life at 1 uM incubated for 60 mins by LC-MS/MS analysis. The settings on record: liver microsomes. Format: ADME, Microsome. Put shortly: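 Compound at 1 µM with 1.0 mg/mL human or mouse liver microsomes in 50 mM potassium phosphate pH 7.4, preincubated 5 min at 37 °C. Started with 1 mM NADPH (or blank buffer). Quenched with cold acetonitrile containing glipizide at 0, 5, 15, 30, 60 min. Parent loss tracked by LC-MS/MS in MRM mode; t½ = 0.693/k from slope of peak-area ratio versus time.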

Data set [6] has as its target T1, Dihydroorotate dehydrogenase (quinone), mitochondrial. The data set can be described thus: Inhibition of DHOH in human ARN8 cells assessed as increase in caspase 3/7 activity at 20 nM incubated for 48 hrs in presence of pan-caspase inhibitor, Z-VAD-FMK by live cell imaging analysis. Format: cell-based. Put shortly:
as §1

Data set [7] shares this target. The data set can be described thus: Inhibition of DHODH in human ARN8 cells assessed as induction of DNA damage by measuring increase in p53 phosphorylation at Ser15 at 20 nM incubated for 24 hrs by Western blot analysis. Type of data set: cell-based. The method in brief:
(§3)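 ARN8 cells seeded at 15×10^4 per well and left 24 h. Treated 24 h at 20 nM, or with etoposide at 20 µM for 1 h, with 100 µM uridine where indicated. Lysates made in LDS buffer and protein-normalized, then run on 4–15% gels and transferred to PVDF. Phospho-proteins blocked in BSA, others in milk; primary antibodies overnight at 4 °C, ECL detection. Loading judged by stain-free total protein.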

Data set [8] in a line: Cytotoxicity against human HNDF cells assessed as reduction in cell viability incubated for 72 hrs by SRB assay. Format: cell-based. The conditions noted are these: Homo sapiens, 72 h; read-out: IC50. The method in brief:
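Human normal dermal fibroblasts seeded at 15×10^2 per well and left 24 h, then exposed to compound for 72 h with 0.1% DMSO final. Cells fixed with TCA at 4 °C for 1 h, stained with SRB, solubilized in 10 mM Tris and read at 490 nm. Values normalized to DMSO control. Tabulated means come only from experiments where IC50 fell below 10 000 nM.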

In data set [9] the target is T1, Dihydroorotate dehydrogenase (quinone), mitochondrial. Description: Inhibition of DHODH in human ARN8 cells assessed as induction of DNA damage by measuring increase in p53 phosphorylation at Ser15 at 20 nM incubated for 24 hrs in presence of pan-caspase inhibitor, Z-VAD-FMK by Western blot analysis. Type of data set: cell-based. Put shortly: as §2
For data set [10] the target is unchanged. The data set can be described thus: Inhibition of DHOH in human ARN8 cells assessed as increase in YOYO3 positive cells at 20 nM incubated for 48 hrs in presence of 100 uM […], uridine measured every 2 hrs by YOYO-3 staining based live cell imaging analysis. Put shortly:
as §1

Data set [11] shares this target. Description: Inhibition of […] in human ARN8 cells assessed as decrease in Bcl2 protein expression at 20 nM incubated for 24 hrs by Western blot analysis. Format: cell-based.
Data set [12] in a line: Cytotoxicity against human HNDF cells assessed as reduction in cell viability incubated for 72 hrs in presence of 100 uM […], uridine by SRB assay. Format: cell-based. The method in brief:
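Normal dermal fibroblasts seeded at 15×10^2 per well and left 24 h, then treated 72 h in medium with 0.1% DMSO final plus 100 µM uridine. Fixed with TCA, stained with 0.4% SRB, dye dissolved in Tris and read at 490 nm. Growth/viability given as % of DMSO control; mean ± SD of three technical replicates.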
On the technique in general: The SRB assay estimates cell density from bound dye.

The target in data set [13] is T1, Dihydroorotate dehydrogenase (quinone), mitochondrial. The data set can be described thus: Inhibition of DHODH in human ARN8 cells assessed as increase in p53 level at 20 nM incubated for 24 hrs in presence of 100 uM […], uridine by Western blot analysis. Format: cell-based. Put shortly:
as §3

T1 sequence (Q02127 whole entry): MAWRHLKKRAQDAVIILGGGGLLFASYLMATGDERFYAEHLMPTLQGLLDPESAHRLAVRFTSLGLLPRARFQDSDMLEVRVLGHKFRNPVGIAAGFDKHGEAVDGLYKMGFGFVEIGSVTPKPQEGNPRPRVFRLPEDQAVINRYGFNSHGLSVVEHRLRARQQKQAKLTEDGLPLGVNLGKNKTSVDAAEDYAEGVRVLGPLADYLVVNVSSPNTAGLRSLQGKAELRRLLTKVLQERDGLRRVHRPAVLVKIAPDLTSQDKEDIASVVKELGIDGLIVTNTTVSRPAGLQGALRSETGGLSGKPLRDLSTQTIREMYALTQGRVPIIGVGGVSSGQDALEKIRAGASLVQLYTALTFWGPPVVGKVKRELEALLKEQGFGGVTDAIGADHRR

With `O=C(N[C@@H]1CCCc2c1cnn2-c1ccccc1F)c1ncn2c1CCCC2`, the IC50 in data set [1] is less than 0.005 µM; in [8], greater than 10 µM. Further, the inhibition result in data set [2], in data set [4], in data set [7], in data set [9] and in [11] was “Active” each time. In addition, the inhibition result in data set [3], in [6], in [10] and in data set [13] was “inactive” each time. In addition, the half-life at 1 µM in data set [5] is greater than 1 h. For the same compound, the Activity entry in data set [12] was “Toxic”.

A word on the IC50: it is the concentration at which inhibition is half-maximal. For orientation: half-life means how long it takes for the measured level to halve.
